Data from ChEMBL document CHEMBL3259745, “Identification of trisubstituted-pyrazol carboxamide analogs as novel and potent antagonists of farnesoid X receptor” (Bioorg Med Chem, 2014).
The source made the active and inactive calls. No cut-off for these calls is given here.

Legend:
Bile acid receptor [1] = biological target: T1, Bile acid receptor (Homo sapiens, UniProt Q96RI1); experiment: Antagonist activity at human GST-tagged FXR after 20 mins by TR-FRET assay
T1 sequence (Q96RI1 whole entry): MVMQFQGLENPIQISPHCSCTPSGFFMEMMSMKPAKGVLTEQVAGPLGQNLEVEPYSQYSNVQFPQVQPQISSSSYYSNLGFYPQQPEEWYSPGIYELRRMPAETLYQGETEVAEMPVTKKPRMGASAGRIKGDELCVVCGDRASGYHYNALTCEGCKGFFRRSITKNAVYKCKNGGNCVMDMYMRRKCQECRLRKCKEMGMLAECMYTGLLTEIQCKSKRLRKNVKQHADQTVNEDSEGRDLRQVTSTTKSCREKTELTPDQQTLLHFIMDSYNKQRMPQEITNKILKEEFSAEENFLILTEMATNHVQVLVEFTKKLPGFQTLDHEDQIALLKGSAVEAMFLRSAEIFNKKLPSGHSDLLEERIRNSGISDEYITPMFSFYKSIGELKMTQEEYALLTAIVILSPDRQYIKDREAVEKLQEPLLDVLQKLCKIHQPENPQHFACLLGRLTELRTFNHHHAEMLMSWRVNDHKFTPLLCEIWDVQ

[2] = biological target: T2, Bile acid receptor (Homo sapiens) (UniProt Q96RI1); experiment: Inhibition of GW4064-induced transactivation of FXR (unknown origin) expressed in HEK293T cells at 40 uM after 16 hrs by beta-lactamase reporter gene assay relative to control; type: cell-based; details: HEK-293T
T2 sequence (whole entry): T1 sequence (Q96RI1 whole entry)

Bile acid receptor [3] = biological target: T1, Bile acid receptor; experiment: Inhibition of GW4064-induced transactivation of FXR (unknown origin) expressed in HEK293T cells after 16 hrs by beta-lactamase reporter gene assay; type: cell-based, HEK-293T
[4] = Cytotoxicity against HEK293T cells expressing FXR and beta-lactamase genes assessed as inhibition of cell viability at 40 uM after 16 hrs by CellTiter-Glo luminescent assay relative to control; type: cell-based, HEK-293T; details: human, read-out: INH
Procedure, shortened: (§1)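 Viability run alongside the agonist assay in the same GeneBLAzer FXR HEK 293T cells: 20,000 cells/well in phenol red-free DMEM with 2% charcoal/dextran-treated FBS, 0.5% DMSO, 16 h at 37°C. Cooled 20 min, then CellTiter-Glo added for 20 min in dark; luminescence read.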

[5] = biological target: T2, Bile acid receptor (Homo sapiens); experiment: Antagonist activity at human GST-tagged FXR at 13.3 uM after 20 mins by TR-FRET assay relative to control
[6] = biological target: T2, Bile acid receptor (Homo sapiens); experiment: Agonist activity at human FXR
[7] = biological target: T2, Bile acid receptor (Homo sapiens); experiment: Antagonist activity at human GST-tagged FXR at […] nM after 20 mins by TR-FRET assay relative to control
[8] = biological target: T2, Bile acid receptor (Homo sapiens); details: 4.44 uM
[9] = biological target: T2, Bile acid receptor (Homo sapiens); experiment: Antagonist activity at human GST-tagged FXR at 4.4 uM after 20 mins by TR-FRET assay relative to control
[10] = biological target: T2, Bile acid receptor (Homo sapiens); experiment: Agonist activity at FXR (unknown origin) expressed in HEK293T cells after 16 hrs by beta-lactamase reporter gene assay relative to control; type: cell-based; details: HEK-293T
[11] = biological target: T2, Bile acid receptor (Homo sapiens); experiment: Antagonist activity at human GST-tagged FXR at 1.5 uM after 20 mins by TR-FRET assay relative to control
[12] = biological target: T2, Bile acid receptor (Homo sapiens); experiment: Antagonist activity at human GST-tagged FXR at 1.48 uM after 20 mins by TR-FRET assay relative to control
[13] = biological target: T2, Bile acid receptor (Homo sapiens); experiment: Antagonist activity at human GST-tagged FXR at 40 uM after 20 mins by TR-FRET assay relative to control
[14] = biological target: T2, Bile acid receptor (Homo sapiens); experiment: Inhibition of GW4064-induced transactivation of FXR (unknown origin) expressed in HEK293T cells at 1 uM after 16 hrs by beta-lactamase reporter gene assay relative to control; type: cell-based; details: HEK-293T
[15] = biological target: T2, Bile acid receptor (Homo sapiens); experiment: Inhibition of GW4064-induced transactivation of FXR (unknown origin) expressed in HEK293T cells at 20 uM after 16 hrs by beta-lactamase reporter gene assay relative to control; type: cell-based; details: HEK-293T
[16] = biological target: T2, Bile acid receptor (Homo sapiens); experiment: Antagonist activity at human GST-tagged FXR at 164 nM after 20 mins by TR-FRET assay relative to control
[17] = Cytotoxicity against HEK293T cells expressing FXR and beta-lactamase genes assessed as inhibition of cell viability at 4.4 uM after 16 hrs by CellTiter-Glo luminescent assay relative to control; type: cell-based, HEK-293T; details: human, read-out: INH; procedure, shortened: as §1
[18] = Cytotoxicity against HEK293T cells expressing FXR and beta-lactamase genes assessed as inhibition of cell viability at 13.3 uM after 16 hrs by CellTiter-Glo luminescent assay relative to control; type: cell-based, HEK-293T; details: human, read-out: INH; procedure, shortened: as §1
[19] = biological target: T2, Bile acid receptor (Homo sapiens); experiment: Ratio of E16 IC50 to compound IC50 for human GST-tagged FXR after 20 mins by TR-FRET assay
[20] = biological target: T2, Bile acid receptor (Homo sapiens); experiment: Ratio of E16 IC50 to compound IC50 for transactivation of FXR (unknown origin) expressed in HEK293T cells after 16 hrs by beta-lactamase reporter gene assay; type: cell-based; details: HEK-293T

SMILES	inhibition [2] [%]	Activity [6]	Activity [10]	cytotoxicity at 16 h, 40 µM [4] [%]	also measured
Cc1ccc(NC(=O)c2c(C)nn(-c3ccccc3)c2C)cc1S(=O)(=O)N1CCOCC1	99	inactive	–	47.4	IC50 (Bile acid receptor [1]): 3.3 µM; IC50 (Bile acid receptor [3]): 11.8 µM; inhibition [5]: 70.6%
O=C(Nc1ccc(S(=O)(=O)N2CCOCC2)cc1)c1cn(-c2ccccc2)nc1-c1ccc(Cl)cc1	20.6	inactive	–	< 5	inhibition [7]: 17.8%
O=C(Nc1cccc(S(=O)(=O)N2CCOCC2)c1)c1cn(-c2ccccc2)nc1-c1cccnc1	82.3	inactive	–	< 5	IC50 (Bile acid receptor [1]): 1.3 µM; IC50 (Bile acid receptor [3]): 10.8 µM; inhibition [8]: 90.4%
COc1ccc(-c2nn(-c3ccccc3)cc2C(=O)Nc2cc(S(=O)(=O)N3CCOCC3)ccc2N2CCOCC2)cc1	27	inactive	–	< 5	inhibition [7]: 11.6%
Cc1ccc(NC(=O)c2cn(C(C)C)nc2-c2ccc(C(F)(F)F)cc2)cc1S(=O)(=O)N1CCOCC1	100	–	inactive	19.5	inhibition [9]: 133%
Cc1cccc(-n2ncc(C(=O)Nc3cccc(S(=O)(=O)N4CCOCC4)c3)c2C)c1	66.9	inactive	–	< 5	IC50 (Bile acid receptor [1]): 6.6 µM; IC50 (Bile acid receptor [3]): 29.3 µM; inhibition [5]: 85.1%
CCN(CC)S(=O)(=O)c1cc(NC(=O)c2cnn(-c3cccnc3)c2)ccc1C	24	inactive	–	10.3	inhibition [12]: 23%
O=C(Nc1cccc(S(=O)(=O)N2CCOCC2)c1)c1cn(-c2ccccc2)nc1-c1ccc(Cl)cc1	38.8	inactive	–	< 5	inhibition [7]: 36.9%
Cc1ccc(-c2nn(C(C)C)cc2C(=O)N(C)c2ccc(C)c(S(=O)(=O)N3CCOCC3)c2)cc1	86.4	–	inactive	15	inhibition [13]: 133%; inhibition [14]: inactive
Cc1ccc(NC(=O)c2cnn(-c3ccccc3)c2C(F)(F)F)cc1S(=O)(=O)N1CCOCC1	101	inactive	–	51.3	IC50 (Bile acid receptor [1]): 0.996 µM; IC50 (Bile acid receptor [3]): 11.8 µM; inhibition [5]: 99.8%
Cc1ccc(-c2nn(C(C)C)cc2CNc2ccc(C)c(S(=O)(=O)N3CCOCC3)c2)cc1	36.8	–	inactive	10.5	inhibition [5]: 99.5%; inhibition [14]: inactive
O=C(Nc1ccc(F)c(S(=O)(=O)N2CCOCC2)c1)c1cnn(-c2ccccc2)c1	80.3	inactive	–	27.4	IC50 (Bile acid receptor [1]): 8.3 µM; IC50 (Bile acid receptor [3]): 9.4 µM; inhibition [5]: 83.8%
Cc1ccc(-c2nn(-c3nc4ccccc4s3)cc2C(=O)Nc2ccc(C)c(S(=O)(=O)N3CCOCC3)c2)cc1	79.1	–	inactive	–	inhibition [16]: 102%; cytotoxicity at 16 h, 13.3 µM [18]: 11.5%; Ratio IC50 [19]: 3

Further lines, with some results ahead:

inhibition [2] [%]	Activity [6]	Activity [10]	SMILES	cytotoxicity at 16 h, 40 µM [4] [%]	also measured
100	–	inactive	Cc1ccc(-c2nn(CC3CC3)cc2C(=O)Nc2ccc(C)c(S(=O)(=O)N3CCOCC3)c2)cc1	< 5	inhibition [11]: 105%
99.1	–	inactive	Cc1ccc(-c2nn(C(C)C)cc2C(=O)Nc2ccc(C)c(S(=O)(=O)N3CCOCC3)c2)cc1	< 5	inhibition [9]: 131%
3.1	–	inactive	COc1cccc(Cn2cc(CNc3ccc(C)c(S(=O)(=O)N4CCOCC4)c3)c(-c3cccc(OC)c3)n2)c1	< 5	inhibition [12]: 39.8%; inhibition [14]: inactive
64.8	–	inactive	COc1cccc(Cn2cc(CNc3ccc(C)c(S(=O)(=O)N4CCOCC4)c3)c(C(C)C)n2)c1	13.9	inhibition [9]: 72.5%; inhibition [14]: inactive
62.5	–	inactive	COCCc1nn(C(C)C)cc1C(=O)Nc1ccc(C)c(S(=O)(=O)N2CCOCC2)c1	< 5	inhibition [13]: 98.2%
–	–	inactive	COc1cccc(Cn2cc(C(=O)N(C)c3ccc(C)c(S(=O)(=O)N4CCOCC4)c3)c(C(C)C)n2)c1	13.5	inhibition [15]: 2.4%; inhibition [13]: 80.3%; inhibition [14]: inactive
84.4	–	inactive	Cc1ccc(-c2nn(Cc3ccc4ccccc4c3)cc2C(=O)Nc2ccc(C)c(S(=O)(=O)N3CCOCC3)c2)cc1	–	inhibition [16]: 97.8%; cytotoxicity at 16 h, 4.4 µM [17]: 7.9%
–	–	inactive	CCCCn1cc(C(=O)Nc2ccc(C)c(S(=O)(=O)N3CCOCC3)c2)c(-c2ccc(C)cc2)n1	–	inhibition [15]: 97.9%; inhibition [11]: 130%; cytotoxicity at 16 h, 4.4 µM [17]: 10.3%
23.8	–	inactive	COc1cccc(Cn2cc(C(=O)N(C)c3ccc(C)c(S(=O)(=O)N4CCOCC4)c3)c(-c3cccc(OC)c3)n2)c1	19.7	inhibition [13]: 69.7%; inhibition [14]: inactive
98.9	–	inactive	COc1cccc(Cn2cc(C(=O)Nc3ccc(C)c(S(=O)(=O)N4CCOCC4)c3)c(-c3ccc(C)cc3)n2)c1	< 5	inhibition [16]: 130%; Ratio IC50 [19]: 5.26; Ratio IC50 [20]: 4.59
97.8	–	inactive	COc1cccc(-c2nn(C(C)C)cc2C(=O)Nc2ccc(C)c(S(=O)(=O)N3CCOCC3)c2)c1	–	inhibition [5]: 150%; cytotoxicity at 16 h, 4.4 µM [17]: 10.8%
99.2	–	inactive	COc1cccc(Cn2cc(C(=O)Nc3ccc(C)c(S(=O)(=O)N4CCOCC4)c3)c(C(C)C)n2)c1	< 5	inhibition [9]: 101%
